# What was measured:
# [1] = system: Enterococcus faecalis; test: In vitro antibacterial activity of compound against Streptococcus faecalis ATCC 7080.; assay type: functional
# Method in brief: (§1)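 Twofold microdilution MIC in Iso-Sensitest broth over 128-0.0001 µg/mL. Inoculum was 10^4 cfu/mL, with incubation at 37 °C for 18-24 h.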
# [2] = system: Neisseria gonorrhoeae; test: In vitro antibacterial activity of compound against Neisseria gonorrhoeae ISM 68/126; assay type: functional
# [3] = system: Mycobacterium avium; test: 50% inhibition of the 20 Mycobacterium (MAC) avium complex clinical isolates; assay type: functional
# Method in brief: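 Agar-dilution MICs, 2-fold dilutions over 128-0.0001 μg/mL, on Middlebrook 7H10 agar with 2% glycerol and 10% OADC. Organisms from Loevenstein-Jensen slants were grown in 7H9 broth with 0.5% Tween and 10% OADC, adjusted to McFarland no. 1, and spotted with a multipoint inoculator. Plates were sealed and incubated at 22, 30 or 37 °C for 4-20 days depending on strain.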
# [4] = system: Proteus vulgaris; test: In vitro antibacterial activity of compound against Proteus vulgaris X19H ATCC 881; assay type: functional
# [5] = system: Mycobacterium tuberculosis; test: In vitro antibacterial activity of compound against Mycobacterium tuberculosis H37Rv ATCC 9660; assay type: functional
# [6] = system: Mycobacterium avium; test: 90% inhibition of the 20 Mycobacterium avium complex (MAC) clinical isolates
# [7] = system: Mycobacterium avium; test: Minimum inhibitory concentration of compound against 20 Mycobacterium avium complex (MAC) clinical isolates
# [8] = system: Streptococcus pneumoniae; test: In vitro antibacterial activity of compound against Streptococcus pneumoniae UC 41; assay type: functional
# Method in brief: (§2)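 Streptococcal MICs were run by twofold microdilution in Todd-Hewitt broth over 128-0.0001 µg/mL. Inoculum was 10^4 cfu/mL, with incubation at 37 °C for 18-24 h.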
# [9] = system: Pseudomonas aeruginosa; test: In vitro antibacterial activity of compound against Pseudomonas aeruginosa ATCC 10145; assay type: functional; method in brief: as §1
# [10] = system: Staphylococcus aureus; test: In vitro antibacterial activity of compound against Staphylococcus aureus Tour L 165; assay type: functional; method in brief: as §1
# [11] = system: Streptococcus pyogenes; test: In vitro antibacterial activity of compound against Streptococcus pyogenes C 203 SKF 13400; assay type: functional; method in brief: as §2
# [12] = system: Staphylococcus epidermidis; test: In vitro antibacterial activity of compound against Staphylococcus epidermidis ATCC 12228; assay type: functional; method in brief: as §1
# [13] = system: Haemophilus influenzae; test: In vitro antibacterial activity of compound against Haemophilus influenzae ATCC 19418; assay type: functional
# [14] = system: Klebsiella pneumoniae; test: In vitro antibacterial activity of compound against Klebsiella pneumoniae ISM; assay type: functional
# [15] = system: Escherichia coli; test: In vitro antibacterial activity of compound against Escherichia coli SKF 12140; assay type: functional
# [16] = system: Staphylococcus aureus; test: Activity in the murine model (subcutaneous route) of Staphylococcus aureus tour septicemia; assay type: functional; conditions: sc
# Method in brief: (§3)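 Male and female CD1 mice (18-22 g) were infected ip with S. aureus Tour. The challenge was set so untreated mice died within 48 h. Groups were five mice, dosed once daily for 3 days starting immediately after infection. ED50 was calculated on day 10 from the percentage surviving at each dose.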
# [17] = system: Staphylococcus aureus; test: Activity in the murine model (OS route) of Staphylococcus aureus tour septicemia; assay type: functional; method in brief: as §3
# [18] = system: Streptococcus pyogenes; test: Minimum inhibitory concentration of compound against Streptococcus pyogenus septicemia in the mouse; assay type: functional
# [19] = system: Streptococcus pyogenes; test: Inhibitory concentration of compound against Streptococcus pyogenus septicemia in the mouse, administarted in OS route; assay type: functional
# Method in brief: (§4)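 Male and female CD1 mice (18-22 g) were infected ip with S. pyogenes C203, with the challenge set so untreated mice died within 48 h. Groups of five received a single treatment immediately after infection. ED50 was calculated from the percentage surviving at each dose on day 10.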
# [20] = system: Streptococcus pyogenes; test: Inhibitory concentration of compound against Streptococcus pyogenus septicemia in the mouse, administarted in subcutaneous route; assay type: functional; conditions: sc; method in brief: as §4
SMILES,MIC [1],MIC [2],MIC50 [3],MIC [4],MIC [5],MIC90 [6],MIC [7],MIC [8],MIC [9],MIC [10],MIC [11],MIC [12],MIC [13],MIC [14],MIC [15],ED50 [16],ED50 [17],MIC [18],ED50 [19],ED50 [20]
COC1/C=C/OC2(C)Oc3c(C)c(O)c4c(O)c(c5sc(N6CCN(C)CC6)nc5c4c3C2=O)NC(=O)/C(C)=C\C=C\C(C)C(O)C(C)C(O)C(C)C(OC(C)=O)C1C (centres undefined),0.032 µg/mL,16 µg/mL,64 µg/mL,32 µg/mL,2 µg/mL,64 µg/mL,16 µg/mL,0.125 µg/mL,8 µg/mL,0.004 µg/mL,0.032 µg/mL,0.063 µg/mL,0.5 µg/mL,16 µg/mL,2 µg/mL,,,,,
COC1/C=C/OC2(C)Oc3c(C)c(O)c4c(O)c(c5sc(N6CCN(C)CC6)nc5c4c3C2=O)NC(=O)/C(C)=C\C=C\C(C)C(O)C(C)C(O)C(C)C(O)C1C (centres undefined),1 µg/mL,1 µg/mL,,8 µg/mL,1 µg/mL,,,0.063 µg/mL,16 µg/mL,0.008 µg/mL,0.063 µg/mL,0.125 µg/mL,0.125 µg/mL,16 µg/mL,8 µg/mL,10 mg/kg,,,,
COC1/C=C/OC2(C)Oc3c(C)c(O)c4c(O)c(c5sc(N6CCN(CCO)CC6)nc5c4c3C2=O)NC(=O)/C(C)=C\C=C\C(C)C(O)C(C)C(O)C(C)C(OC(C)=O)C1C (centres undefined),4 µg/mL,0.125 µg/mL,,16 µg/mL,1 µg/mL,,,0.008 µg/mL,16 µg/mL,0.016 µg/mL,0.016 µg/mL,0.125 µg/mL,0.125 µg/mL,32 µg/mL,8 µg/mL,,> 20 mg/kg,,,
CCNc1nc2c(s1)c1c(O)c3c(O)c(C)c4c(c32)C(=O)C(C)(O/C=C/C(OC)C(C)C(OC(C)=O)C(C)C(O)C(C)C(O)C(C)/C=C/C=C(/C)C(=O)N1)O4 (centres undefined),1 µg/mL,0.125 µg/mL,32 µg/mL,8 µg/mL,0.125 µg/mL,64 µg/mL,8 µg/mL,0.063 µg/mL,4 µg/mL,0.063 µg/mL,0.063 µg/mL,0.032 µg/mL,0.125 µg/mL,32 µg/mL,16 µg/mL,,,0.063 µg/mL,> 4 mg/kg,
CCCCNc1nc2c(s1)c1c(O)c3c(O)c(C)c4c(c32)C(=O)C(C)(O/C=C/C(OC)C(C)C(OC(C)=O)C(C)C(O)C(C)C(O)C(C)/C=C/C=C(/C)C(=O)N1)O4 (centres undefined),1 µg/mL,0.125 µg/mL,32 µg/mL,16 µg/mL,,64 µg/mL,2 µg/mL,0.063 µg/mL,8 µg/mL,0.032 µg/mL,0.063 µg/mL,0.016 µg/mL,0.125 µg/mL,64 µg/mL,16 µg/mL,,,0.063 µg/mL,> 10 mg/kg,6.6 mg/kg
COC1/C=C/OC2(C)Oc3c(C)c(O)c4c(O)c(c5sc(N6CCOCC6)nc5c4c3C2=O)NC(=O)/C(C)=C\C=C\C(C)C(O)C(C)C(O)C(C)C(OC(C)=O)C1C (centres undefined),1 µg/mL,0.125 µg/mL,32 µg/mL,8 µg/mL,2 µg/mL,128 µg/mL,> 16 µg/mL,0.016 µg/mL,16 µg/mL,0.002 µg/mL,0.032 µg/mL,0.063 µg/mL,0.5 µg/mL,32 µg/mL,16 µg/mL,,,,,
COC1/C=C/OC2(C)Oc3c(C)c(O)c4c(O)c(c5sc(N6CCN(c7ccc(Cl)cc7)CC6)nc5c4c3C2=O)NC(=O)/C(C)=C\C=C\C(C)C(O)C(C)C(O)C(C)C(OC(C)=O)C1C (centres undefined),4 µg/mL,0.25 µg/mL,,64 µg/mL,1 µg/mL,,,0.063 µg/mL,128 µg/mL,0.063 µg/mL,0.125 µg/mL,0.063 µg/mL,0.125 µg/mL,> 128 µg/mL,8 µg/mL,,,,,
CCCCN(CCCC)c1nc2c(s1)c1c(O)c3c(O)c(C)c4c(c32)C(=O)C(C)(O/C=C/C(OC)C(C)C(OC(C)=O)C(C)C(O)C(C)C(O)C(C)/C=C/C=C(/C)C(=O)N1)O4 (centres undefined),4 µg/mL,2 µg/mL,1 µg/mL,> 128 µg/mL,,2 µg/mL,0.25 µg/mL,0.063 µg/mL,> 128 µg/mL,0.063 µg/mL,0.125 µg/mL,0.125 µg/mL,1 µg/mL,> 128 µg/mL,> 128 µg/mL,,,0.125 µg/mL,1.23 mg/kg,1.62 mg/kg

# — ChEMBL document CHEMBL1124774, “Synthesis and biological activity of some derivatives of rifamycin P” (1990)
